Measurements published in ChEMBL document CHEMBL1129609, “Synthesis and antiviral activity evaluation of some new aminoadamantane derivatives. 2” (1996).
In brackets after ≈: the same amount, converted by molar mass.

Key:
Human alphaherpesvirus 3 [1] = experiment: Antiviral activity against TK-VZV virus infected HEL cell lines.; assay type: functional
Summary of the method: (§1)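 Vero (African green monkey kidney), HeLa (human epithelial) or HEL (human embryonic lung) cell monolayers infected with the virus. Readout is the minimum inhibitory concentration that reduces virus-induced cytopathicity by 50%. Values are averages of at least two separate experiments.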

Sindbis virus = experiment: Antiviral activity against sindbis virus infected Vero cell lines.; assay type: functional; summary of the method: as §1
[2] = Antiviral activity against influenza A,H2N2 virus infected MDCK cell lines.; assay type: functional
Human respirovirus 3 = experiment: Antiviral activity against parainfluenza 3 virus infected Vero cell lines.; assay type: functional; summary of the method: as §1
HeLa = experiment: Effects on cell morphology of HeLa cell lines.; assay type: functional; settings: Homo sapiens
Summary of the method: (§2)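 HeLa (human epithelial) or Vero (African green monkey kidney) cells were examined under the microscope for changes in normal morphology. The value is the minimum concentration causing a detectable alteration, averaged from at least two separate experiments.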

Human alphaherpesvirus 1 [3] = experiment: Antiviral activity against HSV-1 virus infected HEF cell lines.; assay type: functional
Summary of the method: (§3)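 Human embryonic fibroblasts, from embryonic lung or embryonic skin-muscle, infected with the virus. Endpoint is the minimum inhibitory concentration that reduces virus-induced cytopathicity by 50%. Values are averages of at least two separate experiments.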

CCRF-CEM = experiment: Cytotoxicity against CEM cell lines.; assay type: functional; settings: Homo sapiens
HEL = experiment: Inhibition of HEL cell proliferation.; assay type: functional; settings: Homo sapiens
Summary of the method: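 Human embryonic lung fibroblasts were used for the proliferation assay. The value is the concentration that reduces cell proliferation by 50%, averaged from at least two separate experiments.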

[4] = system: Vesicular stomatitis virus; experiment: Antiviral activity against vesicular stomatitis virus infected HeLa cell lines.; assay type: functional; summary of the method: as §1
Human betaherpesvirus 5 = experiment: Antiviral activity against HCMV virus infected HEL cell lines.; assay type: functional; summary of the method: as §1
[5] = system: Vesicular stomatitis virus; experiment: Antiviral activity against vesicular stomatitis virus infected HEF cell lines.; assay type: functional; summary of the method: as §3
Vaccinia virus = experiment: Antiviral activity against vaccinia virus infected HEF cell lines.; assay type: functional; settings: Orthopoxvirus vaccinia; summary of the method: as §3
MDCK [6] = experiment: Antiviral activity of compound was tested against morphology virus infec+ted MDCK cell lines.; assay type: functional; settings: Canis lupus familiaris
Enterovirus C = experiment: Antiviral activity against polio 1 virus infected HeLa cell lines.; assay type: functional; summary of the method: as §1
[7] = system: Human immunodeficiency virus 1; experiment: Antiviral activity against HIV-1 virus infected CEM cell lines.; assay type: functional, CCRF-CEM
Human alphaherpesvirus 1 [8] = experiment: Antiviral activity against TK-HSV-1 virus infected HEF cell lines.; assay type: functional; summary of the method: as §3
HEF = experiment: Effects on cell morphology of HEF cell lines.; assay type: functional; settings: Homo sapiens
Summary of the method: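 Human embryonic skin-muscle fibroblasts were examined under the microscope for changes in normal cell morphology. The value is the minimum concentration causing a microscopically detectable alteration, averaged from at least two separate experiments.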

[9] = system: Human immunodeficiency virus 2; experiment: Antiviral activity against HIV-2 virus infected CEM cell lines.; assay type: functional, CCRF-CEM
Coxsackievirus B4 [10] = experiment: Antiviral activity against Coxsackie B4 virus infected HeLa cell lines.; assay type: functional; settings: Enterovirus B; summary of the method: as §1
[11] = system: Mammalian orthoreovirus 1; experiment: Antiviral activity against Reo 1 virus infected vero cell lines.; assay type: functional; summary of the method: as §1
Semliki Forest virus = experiment: Antiviral activity against Semliki forest virus infected Vero cell lines.; assay type: functional; summary of the method: as §1
Human alphaherpesvirus 3 [12] = experiment: Antiviral activity against TK+VZV virus infected HEL cell lines.; assay type: functional; summary of the method: as §1
MDCK [13] = experiment: Antiviral activity tested against influenza A,H1N1 virus infected MDCK cell lines.; assay type: functional; settings: Canis lupus familiaris
Coxsackievirus B4 [14] = experiment: Antiviral activity against Coxsackie B4 virus infected vero cell lines.; assay type: functional; settings: Enterovirus B; summary of the method: as §1
Influenza B virus = experiment: Antiviral activity against influenza B virus infected MDCK cell lines.; assay type: functional
[15] = Antiviral activity against influenza A,H3N2 virus infected MDCK cell lines.; assay type: functional
Human alphaherpesvirus 2 = experiment: Antiviral activity against HSV-2 virus infected HEF cell lines.; assay type: functional; summary of the method: as §3
Vero = experiment: Effects on cell morphology of Vero cell lines.; assay type: functional; settings: Chlorocebus sabaeus; summary of the method: as §2

Row | Structure (SMILES) | MIC50 (Human alphaherpesvirus 3 [1]) [µg/mL] | MIC50 (Sindbis virus) [µg/mL] | MIC50 [2] [µg/mL] | MIC50 (Human respirovirus 3) [µg/mL] | MIC50 (HeLa) [µg/mL] | MIC50 (Human alphaherpesvirus 1 [3]) [µg/mL] | MIC50 (CCRF-CEM) [µg/mL] | MIC50 (HEL) [µg/mL] | MIC50 [4] [µg/mL] | MIC50 (Human betaherpesvirus 5) [µg/mL] | MIC50 [5] [µg/mL] | MIC50 (Vaccinia virus) [µg/mL] | MIC50 (MDCK [6]) [µg/mL] | MIC50 (Enterovirus C) [µg/mL] | MIC50 [7] [µg/mL] | MIC50 (Human alphaherpesvirus 1 [8]) [µg/mL] | MIC50 (HEF) [µg/mL] | MIC50 [9] [µg/mL] | MIC50 (Coxsackievirus B4 [10]) [µg/mL] | MIC50 [11] [µg/mL] | further results
1 | CNC1(C23CC4CC(CC(C4)C2)C3)CCCC1 | > 20 | > 100 | 9 (≈ 38.6 µM) | > 100 | > 100 | > 10 | 49 (≈ 210 µM) | > 50 | > 40 | > 20 | > 10 | > 10 | > 250 | > 40 | > 8 | > 10 | 40 (≈ 171 µM) | > 8 | > 40 | > 100 | MIC50 (Semliki Forest virus): > 100 µg/mL; MIC50 (Human alphaherpesvirus 3 [12]): > 20 µg/mL; MIC50 (MDCK [13]): 59 µg/mL (≈ 253 µM); MIC50 (Coxsackievirus B4 [14]): > 100 µg/mL; MIC50 (Influenza B virus): > 80 µg/mL; MIC50 [15]: > 60 µg/mL; MIC50 (Human alphaherpesvirus 2): > 10 µg/mL; MIC50 (Vero): > 400 µg/mL
2 | CCN1CCCCC12C1CC3CC(C1)CC2C3 (stereo not given) | > 50 | > 400 | 31 (≈ 133 µM) | > 400 | > 400 | > 200 | > 200 | > 50 | > 400 | > 50 | > 200 | > 200 | > 250 | > 400 | 200 (≈ 857 µM) | > 200 | 100 (≈ 428 µM) | > 200 | > 400 | > 400 | MIC50 (Semliki Forest virus): > 400 µg/mL; MIC50 (Human alphaherpesvirus 3 [12]): > 50 µg/mL; MIC50 (MDCK [13]): 4.4 µg/mL (≈ 18.9 µM); MIC50 (Coxsackievirus B4 [14]): > 400 µg/mL; MIC50 (Influenza B virus): > 80 µg/mL; MIC50 [15]: > 65 µg/mL; MIC50 (Human alphaherpesvirus 2): > 200 µg/mL; MIC50 (Vero): > 400 µg/mL
3 | CN1CCCCC12C1CC3CC(C1)CC2C3 (stereo not given) | > 50 | > 400 | 0.58 (≈ 2.64 µM) | > 400 | > 400 | > 200 | > 200 | > 50 | > 400 | > 50 | > 200 | > 200 | > 250 | > 400 | 115 (≈ 524 µM) | > 200 | 100 (≈ 456 µM) | > 200 | > 400 | > 400 | MIC50 (Semliki Forest virus): > 400 µg/mL; MIC50 (Human alphaherpesvirus 3 [12]): > 50 µg/mL; MIC50 (MDCK [13]): 6.2 µg/mL (≈ 28.3 µM); MIC50 (Coxsackievirus B4 [14]): > 400 µg/mL; MIC50 (Influenza B virus): 60 µg/mL (≈ 274 µM); MIC50 [15]: 45 µg/mL (≈ 205 µM); MIC50 (Human alphaherpesvirus 2): > 200 µg/mL; MIC50 (Vero): > 400 µg/mL
4 | C1CCC2(C1)CCCN2CC12CC3CC(CC(C3)C1)C2 | 20 (≈ 73.1 µM) | > 100 | > 60 | > 100 | 200 (≈ 731 µM) | > 40 | 59 (≈ 216 µM) | > 50 | > 100 | > 50 | > 100 | > 40 | > 250 | > 100 | > 40 | > 40 | 100 (≈ 366 µM) | > 40 | > 100 | > 100 | MIC50 (Semliki Forest virus): > 100 µg/mL; MIC50 (Human alphaherpesvirus 3 [12]): 32 µg/mL (≈ 117 µM); MIC50 (MDCK [13]): > 150 µg/mL; MIC50 (Coxsackievirus B4 [14]): > 100 µg/mL; MIC50 (Influenza B virus): > 100 µg/mL; MIC50 [15]: > 47 µg/mL; MIC50 (Human alphaherpesvirus 2): > 40 µg/mL; MIC50 (Vero): > 400 µg/mL
5 | CCN1CCCC1C12CC3CC(CC(C3)C1)C2 (stereo not given) | > 50 | > 400 | > 14 | > 400 | > 400 | > 100 | 115 (≈ 493 µM) | > 50 | > 400 | > 50 | > 100 | > 100 | 250 (≈ 1070 µM) | > 400 | > 40 | > 100 | 200 (≈ 857 µM) | > 40 | > 400 | > 400 | MIC50 (Semliki Forest virus): > 400 µg/mL; MIC50 (Human alphaherpesvirus 3 [12]): > 50 µg/mL; MIC50 (MDCK [13]): > 34 µg/mL; MIC50 (Coxsackievirus B4 [14]): > 400 µg/mL; MIC50 (Influenza B virus): 60 µg/mL (≈ 257 µM); MIC50 [15]: 58 µg/mL (≈ 249 µM); MIC50 (Human alphaherpesvirus 2): > 100 µg/mL; MIC50 (Vero): > 400 µg/mL
